Where two headings read alike, the source gives them in different places.
How the values were obtained:
[1] = Portal blood pharmacokinetics of TU-100 ingredients after single oral TU-100; format: in vivo, rat
Outline: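 Purchased male Sprague Dawley rats with hepatic portal vein catheters were fasted 16 h. They received oral TU-100 drug substance at 0.3 g/kg plus 2.4 g/kg maltose (n = 5). Portal plasma was sampled at 0.083, 0.25, 0.5, 1, 2, 4, 8 and 24 h and stored at −80°C. Samples were protein-precipitated with internal standard, optionally treated with β-glucuronidase (final 0.1 U/μL, pH 6.0, 37°C), then run on LC-MS/MS. Cmax and tmax were observed; AUC0–last was taken to the last detected time; values mean ± SD.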

[2] = format: in vivo, rat; settings: for Effect of β-glucuronidase treatment on blood concentrations: rat blood, data not shown
Outline: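 Male Sprague Dawley rats (7 weeks, 274.2–317.7 g) were fasted 16 h and had jugular vein catheters placed 2 days earlier. Single oral TU-100 drug substance was given at 0.3 g/kg with 2.4 g/kg maltose (n = 5), or 0.9 g/kg with 7.2 g/kg maltose for 6G/6S. Plasma was taken at 0.083–24 h and analysed by LC-MS/MS after acetonitrile/methanol precipitation with internal standard. Cmax observed; AUC0–last; t1/2 = ln2/ke.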

[3] = Recovery of TU-100 ingredients in small intestinal luminal contents; format: in vivo, rat; settings: for Effect of β-glucuronidase treatment on luminal amounts: rat small intestinal contents
Outline: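 Fasted male Sprague Dawley rats (n = 3 per time) were killed 0.083–4 h after oral TU-100 with maltose. The small intestine was ligated into quarters (sites 1–4, oral to anal), and contents were collected with cold water to 10 mL and stored at −80°C. Aliquots, with or without β-glucuronidase (final 0.1 U/μL, pH 6.0, 37°C), were mixed with HBSS/30% acetonitrile and internal standard, then analysed by LC-MS/MS. Amount per site was expressed as % of dosed ingredient; mean ± SD.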

[4] = format: in vivo; settings: human ileal effluent 4 h after 5 g TU-100 oral
Outline: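 Subjects were 10 ileostomy patients (2 male, 8 female), with stoma made at least 2 weeks prior and normal small intestine by enteroscopy. Those given kampo medicine within 4 weeks were excluded. A new bag was fitted, then 5 g TU-100 drug product (0.42 g drug substance) was taken, followed by an unrestricted breakfast. Effluent was collected at 4 h and frozen at −80°C. Liquid–liquid extraction used pH 5.0 ammonium acetate/PEG, methanol and internal standard, with or without β-glucuronidase (final 0.1 U/μL, 37°C), before LC-MS/MS. Results were expressed as % of ingested amount.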

[5] = isotope-labeled 6S administered orally; ref Asami et al. [2010]; cited from earlier work
[6] = male, Sprague Dawley, rat, plasma from portal blood, po, 0.3 g/kg
[7] = male, Sprague Dawley, rat, plasma from peripheral blood, po, 0.9 g/kg
[8] = rat peripheral blood, oral TU-100 0.3 g/kg, untreated, mean ± SD, n = 5
[9] = all sites, all rats, all time points, data not shown
[10] = male, Sprague Dawley, rat, plasma from peripheral blood, po, 0.3 g/kg
[11] = site 3 and 4, at 30 min and 1 h (Fig. 2)
[12] = site 4, at 2 h and 4 h (Fig. 2)

**Q.** What does the source list for CCCCC[C@H](O)CC(=O)CCc1ccc(O)c(OC)c1 [6G, [6]-gingerol]?
**A.** AUC [1, 6]: 59.7 ± 40.4 ng·h/mL; AUC(0-t) [1, 6]: 59.7 ± 40.4 ng·h/mL; Cmax [1, 6]: 38.3 ± 31.8 ng/mL; Tmax [1, 6]: 1.31 ± 1.8 h; half-life [1, 6]: 1.79 h; Peak concentration of 6G and its conjugates relative to that of HAS ([1]; rat portal blood): about one-fifth; AUC [2, 7]: 0.974 ± 0.839 ng·h/mL; AUC(0-t) [2, 7]: 0.974 ± 0.839 ng·h/mL; Cmax [2, 7]: 0.676 ± 0.479 ng/mL; Tmax [2, 7]: 0.466 ± 0.857 h; 6G in luminal contents as % of the ingested amount ([3]; all sites, at 30 min (Fig. 3)): below 2%; Unconjugated 6G in luminal contents as % of the ingested amount ([3]; sites 3 and/or 4, after 1 h (Fig. 3)): 2–3%; % of ingested TU-100, Median ([4]; β-glucuronidase treatment −): B.L.Q

**Q.** For CCCCC/C=C/C(=O)CCc1ccc(O)c(OC)c1 [6S, [6]-shogaol], which “Portal blood levels of 6S and its conjugates relative to 6G/6G conjugates” value ([1]; rat portal blood) is on record?
**A.** Its value is “approximately one tenth”.

**Q.** What about the “Concentrations of 6S and its conjugates in the portal blood” value ([1]; rat portal blood after oral TU-100) of the same compound?
**A.** Its value is “below 20 ng/mL”.

**Q.** And the “Presence of 6S and its conjugates in luminal contents” value ([3]; all sites, all rats, all time points (Fig. 3))?
**A.** Its value is “virtually absent”.

**Q.** What about the “% of ingested TU-100, Max” value ([4]; β-glucuronidase treatment +) of the same compound?
**A.** Its value is 0.8%.

**Q.** What about the “% of ingested TU-100, Median” value ([4]; β-glucuronidase treatment +) of the same compound?
**A.** Its value is 0.4%.

**Q.** And the “% of ingested TU-100, Median” value ([4]; β-glucuronidase treatment −)?
**A.** Its value is “B.L.Q”.

**Q.** What about the “Isotope labels recovered in the urine” value [5] of the same compound?
**A.** Its value is “about 90%”.

**Q.** For CCCCCCCCC[C@H](O)CC(=O)CCc1ccc(O)c(OC)c1 [10G, [10]-gingerol], which “% of ingested TU-100, Max” value ([4]; β-glucuronidase treatment +) is on record?
**A.** The value was 9.1%.

**Q.** What about the “% of ingested TU-100, Median” value ([4]; β-glucuronidase treatment +) of the same compound?
**A.** The value was 4.3%.

**Q.** And the “% of ingested TU-100, Median” value ([4]; β-glucuronidase treatment −)?
**A.** Its value is “B.L.Q”.

**Q.** For CCCCCCCCC/C=C/C(=O)CCc1ccc(O)c(OC)c1 [10S, [10]-shogaol], which “% of ingested TU-100, Max” value ([4]; β-glucuronidase treatment +) is on record?
**A.** Its value is 3.5%.

**Q.** And the “% of ingested TU-100, Median” value ([4]; β-glucuronidase treatment +)?
**A.** The value was 0.8%.

**Q.** What about the “% of ingested TU-100, Median” value ([4]; β-glucuronidase treatment −) of the same compound?
**A.** The value was “B.L.Q”.

**Q.** Which results are given for C/C=C/C=C/C=C\CC/C=C/C=C/C(=O)NCC(C)C [GS, γ-sanshool]?
**A.** % of ingested TU-100, Max ([4]; β-glucuronidase treatment −): 68.1%; % of ingested TU-100, Median ([4]; β-glucuronidase treatment −): 4.1%

**Q.** Which results are given for C/C=C/C=C/C=C\CC/C=C/C(=O)NCC(C)(C)O [HAS, hydroxy-α-sanshool]?
**A.** Effect of β-glucuronidase treatment on blood concentrations [2]: no effect; AUCall [2, 8]: 951 ± 264 ng·h/mL; AUClast [2, 8]: 951 ± 264 ng·h/mL; Cmax [2, 8]: 778 ± 276 ng/mL; Tmax [2, 8]: 0.283 ± 0.209 h; t1/2 [2, 8]: 3.01 ± 2.90 h; Time for blood concentration to reach almost 0 ([2]; rat portal and peripheral blood): ≤ 5 h; Level in luminal contents as % of the ingested amount [3, 9]: < 1%; Level in small intestinal luminal contents [3, 9]: below 10 μg/site; % of ingested TU-100, Max ([4]; β-glucuronidase treatment −): 0.4%; % of ingested TU-100, Median ([4]; β-glucuronidase treatment −): B.L.Q

**Q.** Which “Effect of β-glucuronidase treatment on blood concentrations” value [2] does the source give for C/C=C/C=C/C=C/CC/C=C/C(=O)NCC(C)(C)O [HBS, hydroxy-β-sanshool] here?
**A.** Its value is “no effect”.

**Q.** And the “Level in luminal contents as % of the ingested amount” value (“Level in luminal contents as %” below) [3, 9]?
**A.** The value was under 1%.

**Q.** And the “Level in small intestinal luminal contents” value [3, 9]?
**A.** Its value is “below 10 μg/site”.

**Q.** And the “% of ingested TU-100, Median” value ([4]; β-glucuronidase treatment −)?
**A.** The value was “B.L.Q”.

**Q.** With CC(C)=CCC[C@](C)(O[C@@H]1O[C@H](CO[C@@H]2O[C@H](CO)[C@@H](O)[C@H](O)[C@H]2O)[C@@H](O)[C@H](O)[C@H]1O)[C@H]1CC[C@]2(C)[C@@H]1[C@H](O)C[C@@H]1[C@@]3(C)CC[C@H](O[C@@H]4O[C@H](CO)[C@@H](O)[C@H](O)[C@H]4O[C@@H]4O[C@H](CO)[C@@H](O)[C@H](O)[C@H]4O)C(C)(C)[C@@H]3CC[C@]12C [Rb1, ginsenoside Rb1] as the compound, how does the AUC [1, 6] read?
**A.** The AUC was 28.7 ± 6.29 ng·h/mL.

**Q.** What about the AUC(0-t) [1, 6] of the same compound?
**A.** Its AUC(0-t) is 28.7 ± 6.29 ng·h/mL.

**Q.** And the Cmax [1, 6]?
**A.** The Cmax was 2.1 ± 1.13 ng/mL.

**Q.** And the Tmax [1, 6]?
**A.** Its Tmax is 6 ± 2.31 h.

**Q.** What about the Tmax ([2]; male, Sprague Dawley, rat, plasma (peripheral and portal blood), oral, 0.3 g/kg) of the same compound?
**A.** Its Tmax is about 4 h.

**Q.** And the AUC [2, 10]?
**A.** Its AUC is 34.3 ± 12 ng·h/mL.

**Q.** And the AUC(0-t) [2, 10]?
**A.** Its AUC(0-t) is 34.3 ± 12 ng·h/mL.

**Q.** And the Cmax [2, 10]?
**A.** The Cmax was 2.12 ± 0.759 ng/mL.

**Q.** And the Tmax [2, 10]?
**A.** Its Tmax is 4.8 ± 1.79 h.

**Q.** And the “Effect of β-glucuronidase treatment on blood concentrations” value [2]?
**A.** Its value is “no effect”.

**Q.** What about the “Effect of β-glucuronidase treatment on luminal amounts” value [3] of the same compound?
**A.** Its value is “did not have a significant effect”.

**Q.** What about the “Level in luminal contents as %” value [3, 11] of the same compound?
**A.** The value was “around 10%”.

**Q.** What about the “Level in luminal contents as %” value [3, 12] of the same compound?
**A.** The value was about 50%.

**Q.** And the “% of ingested TU-100, Max” value ([4]; β-glucuronidase treatment −)?
**A.** Its value is 77.5%.

**Q.** And the “% of ingested TU-100, Median” value ([4]; β-glucuronidase treatment −)?
**A.** The value was 59.1%.

**Q.** With CC(C)=CCC[C@](C)(O[C@@H]1O[C@H](CO)[C@@H](O)[C@H](O)[C@H]1O)[C@H]1CC[C@]2(C)[C@@H]1[C@H](O)C[C@@H]1[C@@]3(C)CC[C@H](O)C(C)(C)[C@@H]3[C@@H](O[C@@H]3O[C@H](CO)[C@@H](O)[C@H](O)[C@H]3O)C[C@]12C [Rg1, ginsenoside Rg1] as the compound, how does the Blood concentrations ([2]; rat blood after oral TU-100) read?
**A.** Its Blood concentrations is “too low to obtain reliable data”.

**Q.** And the “Effect of β-glucuronidase treatment on luminal amounts” value [3]?
**A.** The value was “did not have a significant effect”.

**Q.** And the “Level in luminal contents as %” value [3, 11]?
**A.** Its value is “around 10%”.

**Q.** And the “Level in luminal contents as %” value [3, 12]?
**A.** Its value is about 30%.

**Q.** And the “% of ingested TU-100, Max” value ([4]; β-glucuronidase treatment −)?
**A.** The value was 114.0%.

**Q.** What about the “% of ingested TU-100, Median” value ([4]; β-glucuronidase treatment −) of the same compound?
**A.** The value was 91.5%.

From PMC4618637 (Pharmacology Research & Perspectives, 2015)
